# Paper PMC4203399 (Journal of Medicinal Chemistry, 2014)
# “Also recorded” adds a separate entry of the source.
# Legend:
# [1] = biological target: recombinant NS5BCΔ21 mutant M423T (Hepatitis C virus genotype 1b, UniProt O92972, M2842T); assay: NS5B mutant counterscreen assay, M423T; format: biochemical; settings: M423T relative to NS5B WT (IC50 = 4.3 μM)
# Huh-9-13 cells = assay: vital stains; format: cell-based
# Summary of the method: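 Huh-9-13 replicon cells seeded at 25.000 cells/dish in complete DMEM without G418. Next day, treated with test compound (90 μM), an NS3 protease inhibitor (15 μM) or DMSO for 3 days at 37 °C, 5% CO2. Stained 30 min with Nile Red (2 μg/mL), monodansylcadaverine (50 μM) or LipidTOX Red (1/1000), then imaged live by confocal microscopy.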
# [2] = thermodynamic and kinetic water solubility; format: physicochemical
# Summary of the method: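 Test compound solutions shaken in a shaker bath for 48 h at room temperature, then filtered. Dissolved compound quantified by LC–UV–MS against calibration curves made from standard solutions in methanol. Determinations in triplicate.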
# recombinant NS5BCΔ21 1b = recombinant NS5BCΔ21 1b (Hepatitis C virus genotype 1b, UniProt O92972); assay: NS5B primer dependent elongation; format: biochemical
# [3] = tested on: genotype 1b HCV subgenomic replicon in Huh-5-2 cells; format: cell-based, hepatitis C virus
# Huh-5-2 cells = assay: microscopic examination of cell morphology in the replicon assay; format: cell-based; settings: 72 h of compound treatment
SMILES,fold change [1],induction of multilamellar bodies (monodansylcadaverine stain) (Huh-9-13 cells; 90 μM),neutral lipids content (Nile Red and LipidTOX red stain) (Huh-9-13 cells; 90 μM),solubility kinetic at 48 h ([2]; kinetic from dmso stock),solubility thermodynamic at 48 h ([2]; thermodynamic from solid),fold higher NS5B inhibitory activity than parent compound 1 (recombinant NS5BCΔ21 1b),fold more active than o-chlorine derivative 2c (NS5B) (recombinant NS5BCΔ21 1b),assessment of anti-HCV activity in the replicon assay (in words) [3],induction of phospholipidosis/steatosis (different stainings) (Huh-9-13 cells),effect on cell morphology (microscopic analysis) (Huh-5-2 cells),SI (ratio of CC50 to EC50) [3]
"CN1c2c(C(=O)Nc3ccc(NS(C)(=O)=O)cc3)nn(-c3cccc(Cl)c3)c2-c2ccccc2S1(=O)=O [2a, 1-(3-Chlorophenyl)-4-methyl-N-{4-[(methylsulfonyl)amino]phenyl}-1,4-dihydropyrazolo[4,3-c][1,2]benzothiazine-3-carboxamide 5,5-Dioxide]",~2,did not induce multilamellar bodies,significantly altered the neutral lipids content,0.275 µM,0.00398 µM,about 5 fold,about 4 fold,selective anti-HCV activity without any antimetabolic effect,–,–,–
"CN1c2c(C(=O)Nc3ccc(NS(C)(=O)=O)cc3)nn(-c3ccc(Cl)cc3)c2-c2ccccc2S1(=O)=O [2b, 1-(4-Chlorophenyl)-4-methyl-N-{4-[(methylsulfonyl)amino]phenyl}-1,4-dihydropyrazolo[4,3-c][1,2]benzothiazine-3-carboxamide 5,5-Dioxide]",–,–,–,–,–,–,~2 fold,selective anti-HCV activity without any antimetabolic effect,induced pospholipidosis/steatosis,did not show any significant cell morphological alterations; also recorded: did not display any significant effects on cell morphology; also recorded: did not exhibit any cell morphological alterations; also recorded: did not show any significant alteration in cell morphology; also recorded: did not display any antimetabolic and cell morphology alteration effects,> 28
